According to PubChem BioAssay:
For some of these results: Measured potencies and affinities stand elsewhere. Activity calls are given as the source filed them.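 The calls were made as follows, unless noted: active = earlier screen potentiator hit that boosts the TRPC4 ion channel at some dose, with a dose response; inactive = no potentiation, no dose response, or not a prior hit.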

These compounds were tested against Short transient receptor potential channel 4 (Mus musculus) (UniProt Q9QUQ5) (assay: inhibitors of mouse TRPC4 channel, confirmation, cell-based, second round, Fluo4, HEK293 TRPC4beta/mu-opioid, 1 µM (AID 2637;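 active = calcium signal ratio cut to more than 3 SD under the fully stimulated control mean yet still positive, in both repeats and the primary screen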)). Conditions: Fluo4 calcium flux, DAMGO, at 1 µM.
Procedure, shortened: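 Test system: HEK293 stable line co-expressing TRPC4beta and mu-opioid receptor. Compound dosing: single test compound concentration, 1 µM final. Measured by: Fluo4 calcium fluorescence, kinetic real-time read after baseline. Incubation: Fluo4 loading 45 min, compound exposure 110 s. Probe or stimulus: sequential submaximal then maximal DAMGO stimulation. Controls: ECmax and compound-free wells.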

Chain of Short transient receptor potential channel 4 (Mus musculus) (Q9QUQ5 whole entry, looked up): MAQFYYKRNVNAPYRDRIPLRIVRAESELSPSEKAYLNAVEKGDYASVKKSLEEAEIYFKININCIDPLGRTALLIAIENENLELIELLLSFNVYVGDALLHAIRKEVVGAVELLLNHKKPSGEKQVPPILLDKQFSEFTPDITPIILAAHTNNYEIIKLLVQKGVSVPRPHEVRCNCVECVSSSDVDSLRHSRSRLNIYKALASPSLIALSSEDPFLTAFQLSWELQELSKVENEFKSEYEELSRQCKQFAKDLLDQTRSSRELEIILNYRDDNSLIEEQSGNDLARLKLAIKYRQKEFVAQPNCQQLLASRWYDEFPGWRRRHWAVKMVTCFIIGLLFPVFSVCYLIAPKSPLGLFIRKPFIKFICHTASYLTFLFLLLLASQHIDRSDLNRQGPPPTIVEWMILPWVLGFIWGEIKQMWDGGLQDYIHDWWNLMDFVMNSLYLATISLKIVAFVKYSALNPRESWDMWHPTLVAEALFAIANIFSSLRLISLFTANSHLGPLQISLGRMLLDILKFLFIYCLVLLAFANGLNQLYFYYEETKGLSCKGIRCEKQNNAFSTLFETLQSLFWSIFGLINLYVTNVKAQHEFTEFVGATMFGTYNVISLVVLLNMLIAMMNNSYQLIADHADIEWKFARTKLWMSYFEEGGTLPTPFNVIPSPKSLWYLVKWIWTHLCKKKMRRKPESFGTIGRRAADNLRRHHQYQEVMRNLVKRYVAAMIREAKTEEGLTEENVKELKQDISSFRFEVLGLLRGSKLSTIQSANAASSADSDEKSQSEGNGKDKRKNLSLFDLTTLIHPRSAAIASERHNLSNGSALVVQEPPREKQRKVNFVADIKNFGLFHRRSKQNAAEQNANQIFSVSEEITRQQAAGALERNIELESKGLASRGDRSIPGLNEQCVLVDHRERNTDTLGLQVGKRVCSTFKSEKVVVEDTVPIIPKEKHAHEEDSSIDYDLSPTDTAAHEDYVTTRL

outcome, inactive:
COc1ccc(CCN(C)C(=O)C2CCCN(C3CCN(Cc4ccccc4)CC3)C2)cc1OC (stereo unspecified)
CCOc1ccc(S(=O)(=O)Nc2cccc(C(=O)NCC(c3ccccc3)N(C)C)c2)cc1 (stereo unspecified)
Cc1cc(C)cc(NC(=S)N2CCN(c3ncc(C(F)(F)F)cc3Cl)CC2)c1
COc1ccc(C(CNC(=O)c2cccc(Br)c2)N2CCCC2)cc1 (stereo unspecified)
CC(C)n1cnc2c(N(C)c3ccccc3)nc(N(CCN(C)C)Cc3ccccc3)nc21
Cc1cccn2c(CNCCc3ccccn3)c(C(=O)N3CCOCC3)nc12
Cc1ccc(C)c(-n2cc(CNCCCn3cccn3)c(-c3ccccc3)n2)c1
Cc1csc2c(N3CCN(C(=O)Nc4ccc(OC(F)(F)F)cc4)CC3)ncnc12
CN(CCc1ccccn1)C(=S)Nc1cccc(S(=O)(=O)N(C)C)c1
Cc1ccc(NC(=S)NC2CC3CCC(C2)N3Cc2ccco2)c(C)c1 (stereo unspecified)
COc1cc2c(cc1OC)C(C)N(C(=O)C(NC(=O)c1ccccc1)C(C)C)CC2 (stereo unspecified)
O=C(NC1CC1)C1=C[C@H](c2csc3ccccc23)C[C@H](OCc2ccc(CO)cc2)O1
Clc1ccc2nc(N3CCNCC3)nc(-c3ccccc3)c2c1
COc1ccc(C(CNC(=O)/C=C/c2c(Cl)nc3ccccn23)N(C)C)cc1 (stereo unspecified)
CC(=O)n1cc([C@H]2C=C(C(=O)NCc3ccccc3)O[C@@H](OCc3ccc(CO)cc3)C2)c2ccccc21
CCCn1ncc(CN2CCC(n3nccc3NC(=O)CCc3ccccc3)CC2)c1C
CC(=O)NC(CC(=O)NCC(c1ccco1)N(C)C)c1ccccc1 (stereo unspecified)
COc1ccc(C(=O)NNC(=S)NC(=O)c2cccs2)cc1
COCCn1nnnc1C(c1cc2ccc(OC)cc2[nH]c1=O)N1CCN(C2CCCCC2)CC1 (stereo unspecified)
O=C(c1sc2ccccc2c1Cl)N(Cc1ccccc1)C1CCS(=O)(=O)C1 (stereo unspecified)
O=c1c(Cc2ccc(F)cc2)c(O)ccn1CCc1cnc[nH]1

The compounds below were run against Short transient receptor potential channel 4 (Mus musculus) (UniProt Q9QUQ5) (assay: TRPC4 positive allosteric modulators, dose response, cell-based, HEK293 TRPC4/mu-opioid, Fluo-4 calcium, EC20 DAMGO (AID 434941;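 also: calcium entry triggered by an EC20 dose of DAMGO at the co-expressed mu-opioid receptor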)). Conditions: HEK293 TRPC4/mu-opioid cells, Fluo-4 calcium fluorescence; series mostly up to 20 µM.

outcome, inactive:
NC1=NC2(CCN(Cc3ccccc3)CC2)n2c(nc3ccccc32)N1
COc1ccc(CN2CCC(N(CCc3ccccc3)Cc3ccccc3)CC2)c(OC)c1
CCc1ccc(C(=O)c2cnc3ccc(OC)cc3c2N2CCN(CC)CC2)cc1
S=C(NCCc1cnc[nH]1)NC1CCCC1
O=C(NCc1ccccc1)C1=C[C@H](c2ccccc2)C[C@H](OCc2ccc(CO)cc2)O1
Cc1ccc(OCC(=O)N(C)CCc2ccccn2)cc1
CC(C)(C)C(=O)/C=c1\s/c(=C\c2ccc(-c3ccc([N+](=O)[O-])cc3)o2)c(=O)n1CC(=O)NC(N)=O
NC(=O)C1CCCN(CCc2ccccc2)C1 (stereo unspecified)
Cc1cc2nc3s/c(=C/c4ccc(-c5ccccc5C(=O)O)o4)c(=O)n3c2cc1C
COc1ccc(CNCc2cn(-c3cccc(F)c3)nc2-c2ccc(C)o2)cc1
CN(C)C(CNc1ccc(C(F)(F)F)cn1)c1ccccc1 (stereo unspecified)
CN(C)C(CNC(=O)c1cccc(S(=O)(=O)N(C)C)c1)c1ccccc1 (stereo unspecified)
CCCc1c(O)nc(SCCN(CC)CC)[nH]c1=O
CCC(=O)N1CCc2cc(Br)cc(S(=O)(=O)NCCCN(CC)Cc3ccccc3)c21
Cc1ccc(Cn2c(SCCN3CCCCC3)nc3c2c(=O)n(C)c(=O)n3C)cc1
O=C(O)C1C2C=CC(C2)C1C(=O)N1CCN(C/C=C/c2ccccc2)CC1 (stereo unspecified)
COc1ccc(C)c(NC(=O)NCCc2cnc[nH]2)c1
OCCC1CN(Cc2ccccc2-c2ccco2)CCN1Cc1ccccc1 (stereo unspecified)
COc1ccc(CCN(C)C(=O)C2CCCN(C3CCN(Cc4ccccc4)CC3)C2)cc1OC (stereo unspecified)
CCOc1ccc(S(=O)(=O)Nc2cccc(C(=O)NCC(c3ccccc3)N(C)C)c2)cc1 (stereo unspecified)
Cc1cc(C)cc(NC(=S)N2CCN(c3ncc(C(F)(F)F)cc3Cl)CC2)c1
COc1ccc(C(CNC(=O)c2cccc(Br)c2)N2CCCC2)cc1 (stereo unspecified)
CC(C)n1cnc2c(N(C)c3ccccc3)nc(N(CCN(C)C)Cc3ccccc3)nc21
Cc1cccn2c(CNCCc3ccccn3)c(C(=O)N3CCOCC3)nc12
Cc1ccc(C)c(-n2cc(CNCCCn3cccn3)c(-c3ccccc3)n2)c1
